Bioassay records deposited in PubChem BioAssay by Broad Institute.
This is a sample that favours compounds with a hit; in the whole collection about 3.1% have one here.
Cneo AK release = causes C. neoformans cell lysis. AID 651654. lysis activity, % at 15 µM. hit rate 0.2% among 360,000. adenylate kinase release luminescence, 4 h; normalised: neutral wells 0, clomiphene wells 100;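 active = mean lysis activity across replicates of at least 80%, whatever share of replicates individually reach that level; inactive = mean lysis activity below 80%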
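Material: C. neoformans cells | Amount: Yeast cell density of 5 × 10^6 cells/mL | Medium: Fresh YPD growth medium | Dosing: Single dose | Times: Static 4 h at 37 °C with compound, 1 h detection | Detection: AK luminescence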
miR122 inh = miR-122 inhibition in Huh7 cells | Huh7 miR-122 Renilla luciferase sensor, 48 h; neutral wells = 0, positive control = 100 | activation (reporter increase), % at 12.5 µM | hit rate 0.3% among 340,000 | AID 602342;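 active = mean replicate activation score at least 90 and every replicate individually at or above 90; inconclusive = only one of the two criteria met; inactive = neither criterion met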;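 note: higher luciferase means less miR-122 activity so hits act as miR-122 inhibitors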
Ecoli rRNA inh = inhibitors of bacterial rRNA selective over humanized ribosomes | E. coli WT GFP vs humanized-ribosome RFP mutants, fluorescence, 24 h; stronger effect = lower value; DMSO median 0, no signal -100 | GFP signal change (wild-type ribosome), % (test concentration not listed) | hit rate 1.6% among 350,000;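 active = significant combined selectivity score with lowered wild-type GFP, culture density cut under 30%, mutant RFP and density less affected; inactive = any of these conditions unmet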
DENV2 CPE rescue = inhibitors of DENV2 cytopathic effect; CPE inhibition, % at 9.99 µM; DENV2-infected cells, cytopathic effect rescue, plate reader; hit rate 1.7% among 350,000; in the data active = CPE inhibition above about 20%, passing the limit was not always enough; inconclusive = no clear call, values can overlap the other calls; tested in BHK-21 cells;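 note: 0% = median of neutral control wells and 100% = median of positive control wells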
E-sel inducer = E-selectin induction on HUVECs; HUVEC E-selectin immunofluorescence imaging; normalized: neutral wells 0, TNF-alpha wells 100; hit rate 0.37% among 260,000; activation, % at 7.58 µM; P16581;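 active = mean E-selectin-positive cell signal at least 10% of the positive control, reached in at least 60% of replicates, without over 20% cell loss; inconclusive = no rule given, readout overlaps actives, possibly toxicity-flagged; inactive = the rest, including those meeting only one limit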
Target sequence (P16581 whole entry, looked up): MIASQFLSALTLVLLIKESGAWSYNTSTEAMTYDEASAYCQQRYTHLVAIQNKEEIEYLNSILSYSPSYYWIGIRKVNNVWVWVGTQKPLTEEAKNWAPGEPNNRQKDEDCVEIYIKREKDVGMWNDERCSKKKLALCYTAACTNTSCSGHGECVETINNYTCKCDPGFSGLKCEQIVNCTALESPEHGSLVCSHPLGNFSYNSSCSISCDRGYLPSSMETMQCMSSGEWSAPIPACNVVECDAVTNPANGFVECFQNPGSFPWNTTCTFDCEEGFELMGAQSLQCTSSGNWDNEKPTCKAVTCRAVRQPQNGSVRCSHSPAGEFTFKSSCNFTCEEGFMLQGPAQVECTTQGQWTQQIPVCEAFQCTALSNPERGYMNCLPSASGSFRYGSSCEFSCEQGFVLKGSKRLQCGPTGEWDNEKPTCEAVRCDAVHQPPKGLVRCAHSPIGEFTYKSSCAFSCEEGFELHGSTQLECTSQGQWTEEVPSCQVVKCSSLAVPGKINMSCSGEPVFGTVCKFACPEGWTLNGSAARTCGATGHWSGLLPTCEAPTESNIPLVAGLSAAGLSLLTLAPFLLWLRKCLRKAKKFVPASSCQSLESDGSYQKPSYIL
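material = human umbilical vein endothelial cells (HUVEC), E-selectin induction | quantity = 3,000 cells/well | medium = EGM-2 growth medium on 0.1% gelatin-coated wells | technique = immunofluorescence imaging | read-out basis = % PE-positive cells | control set = TNF-alpha positive control, DMSO neutral control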
Active calls of the source: *; ? = inconclusive; · = no result shown; [ ] = remark or other dose.

SMILES	Cneo AK release	miR122 inh	Ecoli rRNA inh	DENV2 CPE rescue	E-sel inducer
COc1ccc([C@@H]2[C@@H](C)N(c3ccccc3)c3ccccc3C(=O)N2Cc2ccccc2)cc1	-2.5	-4.7	-1.8	85.8*	-0.2
COc1cccc(CNC(=O)C[C@@H]2C=C[C@@H](NC(=O)C3CCC3)[C@H](CO)O2)c1	·	·	4.5	·	-0.8
C[C@@H]1CN([C@H](C)CO)S(=O)(=O)c2ccc(-c3cccc(F)c3)cc2O[C@@H]1CN(C)C	-2.4	-1.3[16.7 µM]	-2.3	5.0	-0.7
CCC(=O)N1C[C@@H](C)[C@@H](OC)CN(C)C(=O)c2ccc(NC(=O)Nc3ccc(Cl)cc3)cc2OC[C@H]1C	-2.9	·	-7.6	80.5*	-0.3
COc1ccccc1CNC(=O)C[C@H]1CC[C@@H]2[C@H](COC[C@@H](O)CN2Cc2ccc3c(c2)OCO3)O1	-1.9	-3.2[16.7 µM]	-1.2	-4.3	0.0
CC(C)Oc1ccc(CCc2n[nH]c(=S)n2-c2ccccc2)cc1	-1.0	·	-20.9*	-0.5	-0.7
O=C1c2cccc3c(O)ccc(c23)C(=O)N1Cc1ccco1	-0.1	-5.3	61.5	24.2*	2.0
CC1CCCCC1NC(=S)Nc1ccc(SC(F)F)cc1 (stereo not drawn)	3.1	114.8*	·	·	·
COc1ccc(C(=O)N/N=C/c2ccc(N3CCOCC3)s2)cc1OC	-0.9	-5.9	-15.5*	-3.0	·
Cc1nc(SCC(=O)NCCc2ccc(Cl)cc2)nc(C)c1C	·	-0.5	-28.5*	-6.8	·
C[C@@]12CCC3[C@@](CCC4[C@@]3(C)CCC[C@@]4(C)C(=O)O)(CC1=O)C2 (stereo partly drawn)	1.0	-1.3	-40.3	-1.9	0.2
COc1ccc(C(=O)Nc2ccc3[nH]ccc3c2)cc1	·	·	-31.3*	12.4	33.6*
CNC[C@H]1OCCCC[C@@H](C)Oc2ccc(NC(=O)Nc3c(C)noc3C)cc2C(=O)N([C@H](C)CO)C[C@@H]1C	·	1.1[16.7 µM]	4.8	·	-0.1
Cn1c(=O)c2c(nc(N3CCc4ccccc4C3)n2C)n(C)c1=O	-1.2	12.5	-22.0*	-2.9	0.1
C[C@H](O)C#Cc1ccc2c(c1)O[C@H](CN(C)C(=O)CN(C)C)[C@@H](C)CN([C@H](C)CO)S2(=O)=O	0.0	-4.9[16.7 µM]	-1.3	23.9*	-0.2
C#CCOCCOCCOCCNc1nc(N2CCOCC2)nc(N2CCN(C(=O)CCCCCCCCCCNC(=O)[C@@H](CCSC)n3cc(CCO)nn3)CC2)n1	-3.0	0.3	-6.1	-20.3	-0.1
C[C@@H]1CN([C@H](C)CO)S(=O)(=O)c2ccc(-c3ccccc3)cc2O[C@@H]1CN(C)C(=O)c1ccc2c(c1)OCO2	-0.3	-35.6[16.7 µM]	-13.3	1.8	0.3
CNC(=O)C[C@@H]1CC[C@@H]2[C@H](COC[C@H](O)CN2S(=O)(=O)c2ccc(Oc3ccccc3)cc2)O1	-2.6	-1.9[16.7 µM]	1.1	5.1	0.1
COc1ccc(NC(=O)Nc2ccc3c(c2)C(=O)N([C@@H](C)CO)C[C@H](C)[C@@H](CN(C)Cc2ccccc2)O3)cc1	3.3	1.3[16.7 µM]	3.6	4.8	-0.3
Cc1cc(NC(=O)COC(=O)CSCc2ccc(Cl)c(Cl)c2)no1	-2.6	-16.5	-22.4*	-3.9	·
O=C(NC[C@H]1CC[C@@H]2[C@@H](CN2S(=O)(=O)c2ccccc2[N+](=O)[O-])O1)C1CC1	·	·	·	1.3	·
Cc1cc(N)n(-c2ccc(S(=O)(=O)c3ccc(C(C)C)cc3)cc2)n1	·	-3.5	-25.9*	-7.3	·
COc1cccc(CN(C)C(=O)[C@@H](Cc2ccccc2)NC(=O)[C@H]2O[C@@H](n3ccc(=O)[nH]c3=O)[C@H](O)[C@@H]2O)c1	·	·	-3.2	21.6*	-0.1
CN(C)Cc1nnnn1-c1ccccc1	1.2	-6.3	2.4	3.3	·
COCC(=O)N1C[C@H](C)[C@H](OC)CN(C)C(=O)c2ccc(NC(=O)Nc3ccccc3)cc2OC[C@H]1C	·	·	-3.7	·	·
SMILES	Cneo AK release	miR122 inh	Ecoli rRNA inh	DENV2 CPE rescue	E-sel inducer
Cc1nc2ccc(Cl)cc2c(-c2ccccc2)c1C(=O)N(C)C	-2.9	-8.6	-7.0	7.5	·
COc1ccc(NC(=O)C2CCCN2S(=O)(=O)c2ccc3c(c2)CCC(=O)N3)c(OC)c1 (stereo not drawn)	0.4	-0.2	-0.7	37.2*	·
CCc1c(O)nc(SCC(=O)Nc2nc3ccccc3s2)n(-c2ccccc2)c1=O	3.1	-1.0	-29.7	-1.5	-0.3
O=C(CSc1nc2cc(Cl)ccc2s1)c1ccco1	-1.0	·	-21.1*	-3.2	·
CC(/C=C/c1ccc(O)cc1)=NNc1ccccc1	-2.2	-0.9	-21.2*	-2.3	-0.3
CCC(=O)N1CC(=O)N2[C@H](CO)[C@H](c3ccc(C#CC4CCCC4)cc3)[C@@H]2C1	·	·	-0.2	-5.7	0.2
CCOC(=O)Cc1csc(NC(=O)c2cccc(OC)c2)n1	0.4	-3.1	·	·	·
CN(c1ccc(OCC(=O)Nc2ccc3[nH]c(=O)[nH]c3c2)cc1)S(=O)(=O)c1ccc(Cl)cc1	-1.9	-7.8	·	·	·
O=C(CN1CCOCC1)N1CC[C@@H]2[C@@H](CO)Nc3ccc(-c4ccccc4F)cc3[C@@H]21	100.9*	15.2[16.7 µM]	4.3	-22.8	0.0
O=C(NNC(=O)c1cc(-c2cccnc2)nc2ccccc12)Nc1ccc(Cl)cc1	·	2.7	-29.3*	0.5	4.5
O=C(c1ccccc1)N1CC2(C1)[C@@H](c1ccccc1)[C@@H](CO)N2Cc1cccnc1	·	·	-0.1	·	·
C=C(c1cn(C(C)=O)c2ccccc12)c1cn(C(C)=O)c2ccccc12	-0.8	4.0	-10.9	13.1	0.9
C[C@@H]1CCCCO[C@H](CN(C)C(=O)Nc2ccc(F)cc2)[C@H](C)CN([C@H](C)CO)C(=O)c2cc(NS(=O)(=O)c3cccs3)ccc2O1	-1.4	-12.8[16.7 µM]	-2.5	67.7*	0.0
C[C@H](CO)N1C[C@H](C)[C@H](CN(C)Cc2ccc(-c3ccccc3)cc2)Oc2c(NC(=O)C3CCCCC3)cccc2C1=O	·	-2.0[16.7 µM]	-8.1	·	0.4
COc1ccccc1CNC(=O)C[C@@H]1C[C@H]2c3cc(NC(=O)Nc4ccccc4F)ccc3O[C@H]2[C@@H](CO)O1	94.1*	27.3[16.7 µM]	-4.2	·	0.0
Oc1ccc(Br)cc1CNc1ccccn1	·	·	-15.8*	1.2	·
COc1ccc2[nH]c3c(NCCCOC(C)C)ncnc3c2c1	·	·	-5.7	14.2	-0.3
O=C(COC(=O)C1CCN(C(=O)c2ccc(Cl)cc2)CC1)Nc1ccccc1F	0.3	·	-17.1*	7.0	·
O=C(Nc1ccccc1C(=O)N1CCCCCC1)c1ccc(Cl)cc1	·	·	-23.5*	12.9	·
CCC(C)[C@H](NS(=O)(=O)c1ccc(F)cc1Br)C(=O)OC (stereo partly drawn)	6.5	-7.0	-19.4	17.8	-0.4
CC1(C)Oc2ccc(C(=O)N3CCCCC3)cc2N(CC(=O)NCc2ccccc2)C1=O	0.4	-1.0	·	·	·
